# In ChEMBL document CHEMBL2069204, “N-1-Alkyl-2-oxo-2-aryl amides as novel antagonists of the TRPA1 receptor” (Bioorg Med Chem Lett, 2012):
# Activity calls are given as the source filed them. The rule behind the calls is not given here.
# Tests used:
# [1] = target: T1, Transient receptor potential cation channel subfamily A member 1 (Homo sapiens, UniProt O75762); assay: Antagonist activity at human TRPA1 expressed in HEK293 cells assessed as inhibition of Zn2+-induced intracellular calcium flux by FLIPR assay; type: functional, cell-based
# T1 sequence (O75762 whole entry): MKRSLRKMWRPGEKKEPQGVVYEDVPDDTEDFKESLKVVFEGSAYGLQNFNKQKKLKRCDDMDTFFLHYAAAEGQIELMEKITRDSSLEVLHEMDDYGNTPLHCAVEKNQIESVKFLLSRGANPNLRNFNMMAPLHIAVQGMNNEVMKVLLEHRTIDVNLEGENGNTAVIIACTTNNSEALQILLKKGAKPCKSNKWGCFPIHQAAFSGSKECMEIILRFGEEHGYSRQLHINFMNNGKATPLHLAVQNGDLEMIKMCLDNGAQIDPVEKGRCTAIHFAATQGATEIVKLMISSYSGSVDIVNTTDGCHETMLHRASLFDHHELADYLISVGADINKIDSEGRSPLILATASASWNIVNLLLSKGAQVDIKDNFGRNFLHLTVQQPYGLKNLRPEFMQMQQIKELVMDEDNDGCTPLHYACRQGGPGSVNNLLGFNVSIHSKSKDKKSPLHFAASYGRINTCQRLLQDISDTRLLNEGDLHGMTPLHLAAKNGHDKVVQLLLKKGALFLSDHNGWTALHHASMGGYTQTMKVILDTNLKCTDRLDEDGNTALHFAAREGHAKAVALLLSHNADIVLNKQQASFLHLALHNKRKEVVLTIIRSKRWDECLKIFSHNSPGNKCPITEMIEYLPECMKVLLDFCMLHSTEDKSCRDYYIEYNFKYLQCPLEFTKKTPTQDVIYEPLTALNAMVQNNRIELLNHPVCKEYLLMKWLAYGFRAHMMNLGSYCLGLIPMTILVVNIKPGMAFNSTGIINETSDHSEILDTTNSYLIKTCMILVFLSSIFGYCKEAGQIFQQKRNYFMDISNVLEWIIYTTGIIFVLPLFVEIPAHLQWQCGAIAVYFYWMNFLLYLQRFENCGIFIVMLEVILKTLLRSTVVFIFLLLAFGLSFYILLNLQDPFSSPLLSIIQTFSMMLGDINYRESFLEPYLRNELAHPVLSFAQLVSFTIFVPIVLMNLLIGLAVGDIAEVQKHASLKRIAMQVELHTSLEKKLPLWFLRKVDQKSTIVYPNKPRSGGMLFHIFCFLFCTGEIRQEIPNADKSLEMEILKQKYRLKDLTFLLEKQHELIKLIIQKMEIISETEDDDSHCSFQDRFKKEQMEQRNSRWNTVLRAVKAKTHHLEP
# How it was run: (§1)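 Fluorescence-based TRPA1 antagonist assay with the agonist as the stimulus: Ca2+ for line 1 and Zn2+ for line 2. Results are reported as pIC50. Compounds with pIC50 > 5 were checked by automated electrophysiology on IonWorks to exclude autofluorescence artefacts. The IC50s from the two agonist formats were pooled and treated as one data set.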
# [2] = target: T1, Transient receptor potential cation channel subfamily A member 1; assay: Antagonist activity at human TRPA1 expressed in HEK293 cells assessed as inhibition of Ca2+-induced intracellular calcium flux by FLIPR assay; type: functional, cell-based; how it was run: as §1
# [3] = Solubility of the compound in phosphate buffer at pH 7.4 by dried DMSO method; type: physicochemical
# How it was run: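 Measured by the 'dried DMSO' method in phosphate buffer at pH 7.4. Results are binned as low (<1–5 μM), medium (5–25 μM) or good (>25 μM).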
# [4] = Metabolic stability in human microsomes assessed as glutathione adduct formation
IC50 [1] [nM],IC50 [2] [nM],Structure (SMILES),other results
–,–,C=CCN(CC=C)c1ccc(C(=O)C(NC(=O)c2ccccc2)C(C)C)cc1 (racemic),pIC50 [1]: < 4.5; pIC50 [2]: inactive
–,–,CC(C)C(NC(=O)c1ccccc1)C(=O)c1cccc(Cl)c1 (racemic),pIC50 [1]: < 4.5; pIC50 [2]: inactive
1260,7940,CC(C)C(NC(=O)c1ccccc1)C(=O)c1ccc(Br)cc1 (racemic),–
–,3980,CC(C)C(NC(=O)c1ccccc1)C(=O)c1ccc(C#N)cc1 (racemic),solubility kinetic [3]: 150 µM
2000,1580,Cc1noc(C(C)C)c1C(=O)NC(C(=O)c1ccc(C#N)cc1)C(C)C (stereo unspecified),–
–,–,CC(C)C(NC(=O)NCc1ccccc1)C(=O)c1ccc(C#N)cc1 (stereo unspecified),pIC50 [1]: inactive; pIC50 [2]: inactive
3980,7940,Cc1noc(-c2ccccc2)c1C(=O)NC(C(=O)c1ccc(C#N)cc1)C(C)C (stereo unspecified),–
251,316,CC(C)C(NC(=O)c1ccccc1)C(=O)c1ccc([N+](=O)[O-])cc1 (racemic),–
–,3160,CC(C)C(C)(NC(=O)c1ccccc1)C(=O)c1ccc(Cl)cc1 (stereo unspecified),pIC50 [1]: inactive
5010,3160,CC(C)C(NC(=O)c1ccccc1C(F)(F)F)C(=O)c1ccc(C#N)cc1 (stereo unspecified),–
–,–,O=C(CNC(=O)c1ccccc1)c1ccc(Cl)cc1,pIC50 [1]: inactive; pIC50 [2]: inactive
2000,–,CC(C)C(NC(=O)c1cc(Cl)ccc1F)C(=O)c1ccc(C#N)cc1 (stereo unspecified),pIC50 [2]: inactive
–,–,CC(C)C(NC(=O)c1ccccc1)C(=O)c1ccc(N)cc1 (racemic),pIC50 [1]: inactive; pIC50 [2]: inactive
–,3980,CC(C)C(NC(=O)N(C)C(C)(C)C)C(=O)c1ccc(C#N)cc1 (stereo unspecified),–
7940,5010,CC(C)C(NC(=O)c1ccccc1)C(=O)c1ccc(F)cc1 (racemic),–
398,1000,"CC(C)C(NC(=O)c1ccccc1)C(=O)c1ccc(Cl)cc1 (single isomer, unassigned; isomer 1)",–
3980,3160,CC(C)C(NC(=O)c1ccc(Cl)cc1F)C(=O)c1ccc(C#N)cc1 (stereo unspecified),–
–,–,CCCC(NC(=O)c1ccccc1)C(=O)c1ccc(Cl)cc1 (stereo unspecified),pIC50 [1]: inactive; pIC50 [2]: inactive
1260,2510,CC(C)C(NC(=O)c1ccccc1)C(=O)c1ccc(Cl)cc1 (racemic),–
–,398,CC(C)C(NC(=O)c1ccc(Cl)cc1)C(=O)c1ccc(C#N)cc1 (stereo unspecified),–
2510,2000,CC(C)C(NC(=O)NC(C)(C)C)C(=O)c1ccc(Cl)cc1 (stereo unspecified),–
794,1000,CC(C)C(NC(=O)OC(C)(C)C)C(=O)c1ccc(Cl)cc1 (stereo unspecified),–
–,–,"CC(C)C(NC(=O)c1ccccc1)C(=O)c1ccc(Cl)cc1 (single isomer, unassigned; isomer 2)",pIC50 [1]: inactive; pIC50 [2]: inactive

IC50 [1] [nM],IC50 [2] [nM],Structure (SMILES),other results
6310,12600,COc1ccc(C(=O)NC(C(=O)c2ccc(C#N)cc2)C(C)C)cc1 (stereo unspecified),–
1580,3980,CC(C)C(NC(=O)c1cc2ccccc2n1C)C(=O)c1ccc(C#N)cc1 (stereo unspecified),–
631,251,CC(C)C(NC(=O)N(C)C(C)(C)C)C(=O)c1ccc(Cl)cc1 (stereo unspecified),–
398,1000,CC(C)(C)C(NC(=O)c1ccccc1)C(=O)c1ccc(Cl)cc1 (stereo unspecified),–
2000,2000,O=C(NC(C(=O)c1ccc(Cl)cc1)C1CC1)c1ccccc1 (stereo unspecified),–
15800,5010,CC(C)C(NC(=O)OC(C)(C)C)C(=O)c1ccc(Cl)cn1 (stereo unspecified),–
–,–,Cc1noc(C(C)C)c1C(=O)NC1C(=O)c2ccc(Cl)cc2CC1(C)C (stereo unspecified),pIC50 [1]: inactive
2000,1260,CC(C)C(NC(=O)OC(C)(C)C)C(=O)c1ccc(C#N)c(F)c1 (stereo unspecified),–
2510,5010,CC(C)C(NC(=O)c1ccc(Cl)cc1Cl)C(=O)c1ccc(C#N)cc1 (stereo unspecified),–
1000,2000,CCCCCCCCCC(=O)NC(C(=O)c1ccc(C#N)cc1)C(C)C (stereo unspecified),–
316,398,CC(C)C(NC(=O)c1cc(C(F)(F)F)ccc1Cl)C(=O)c1ccc(C#N)cc1 (stereo unspecified),–
2510,6310,CC(C)C(NC(=O)OC(C)(C)C)C(=O)c1ccc(C#N)cc1 (stereo unspecified),–
501,1000,CC(C)C(NC(=O)c1cnoc1C(C)(C)C)C(=O)c1ccc(C#N)cc1 (stereo unspecified),–
10,–,CC(C)C(NC(=O)c1cc(Cl)ccc1C(F)(F)F)C(=O)c1ccc([N+](=O)[O-])cc1 (stereo unspecified),solubility kinetic [3]: < 1 µM
–,–,CC(C)C(NC(=O)Nc1ccc(F)cc1)C(=O)c1ccc(C#N)cc1 (stereo unspecified),pIC50 [1]: inactive; pIC50 [2]: inactive
–,–,CC(C)C(NC(=O)c1ccccc1)C(=O)c1ccc(S(C)(=O)=O)cc1 (racemic),pIC50 [1]: inactive; pIC50 [2]: inactive
398,–,CC(C)C(NC(=O)c1cnn(C(C)(C)C)c1C(F)(F)F)C(=O)c1ccc2nonc2c1 (stereo unspecified),–
200,–,Cc1noc(C(C)C)c1C(=O)NC(C(=O)c1ccc(C#N)c(F)c1)C(C)(C)C (stereo unspecified),solubility kinetic [3]: 80 µM
–,–,CC(C)C(NC(=O)c1ccccc1)C(=O)c1ccccc1 (racemic),pIC50 [1]: < 4.5; pIC50 [2]: inactive
5010,5010,CC(C)C(NC(=O)N1CCc2ccccc2C1)C(=O)c1ccc(C#N)cc1 (stereo unspecified),Stability [4]: Unstable
–,3980,CC(C)C(NC(=O)c1ccccc1)C(=O)c1ccc(Cl)c(Cl)c1 (racemic),–
–,–,O=C(NC1(C(=O)c2ccc(Cl)cc2)CCC1)c1ccccc1,pIC50 [1]: inactive; pIC50 [2]: inactive
